STAT1 inh – reduces IFN-gamma driven STAT1 reporter signal. hit rate 0.35% among 200,000. NIH 3T3 STAT1-luciferase reporter, luminescence. inhibition, % at 5.5 µM;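 active means inhibition above a set limit, the mean inhibition across all tested compounds plus 3 SD, cut at about 34% in these data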;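 further: 0% = IFN-gamma with DMSO and 100% = IFN-gamma with 300 µM nifuroxazide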
STAT3 act – activators of IL-6 induced STAT3 signaling | activation (% of control), % at 5.6 µM | U3A cells, IL-6 STAT3-luciferase reporter, luminescence; 100% = signal with IL-6 EC80 alone | AID 871 | hit rate 0.91% among 190,000;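 active means activation above the screen-wide mean of compound activation plus 3 SD, cut at about 130% in these data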;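 further: 0% = background luminescence of wells with medium and substrate only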
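Material: human STAT1-deficient U3A cells with stable STAT3-luciferase reporter / Probe or stimulus: IL-6 stimulus at 33 ng/mL final / Schedule: 1 h compound pre-exposure, 6 h IL-6 stimulation, 37 °C / Technique: luminescence / Read-out basis: percent of IL-6-only median luminescence / Control set: IL-6-only high control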
STAT3 inh – reduces IL-6 driven STAT3 reporter signal; U3A cells, IL-6 STAT3-luciferase reporter, luminescence; host cell line lacks STAT1; inhibition, % at 5.5 µM; hit rate 0.89% among 190,000; AID 862;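 active means inhibition above the mean inhibition across all screened compounds plus 3 SD, cut at about 44% in these data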;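 further: 0% = DMSO only wells and 100% = 100 µM nifuroxazide control wells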
STAT1 activator – activators of IFN-gamma induced STAT1 signaling; NIH 3T3 STAT1-luciferase reporter, luminescence; 100% = IFN-gamma alone, no compound; activation (% of control), % at 5.5 µM; hit rate 2.6% among 200,000; AID 932;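 active means activation above the screen-wide mean activation plus 3 SD, cut at about 130% in these data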;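 further: raw ratio to IFN-gamma control signal so 100% means no change and 0% no light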
HSV replic up – increases HSV replication in cells. AID 1956. hit rate 0.005% among 220,000. HSV replication augmentation in cells, fold increase. maximum fold increase; in the data active means maximum fold increase above about 1.5; inconclusive means no clear call, values can overlap the other calls; tested in PC3 cells
Cl transport mod – KCC2 (human) Cl- transport modulation. Q9H2X9. hit rate 2.2% among 190,000. KCC2 cells, thallium flux FluoZin-2 fluorescence. B-score of Tl+ flux slope (higher = more flux/activation; lower = inhibition) at 10 µM;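 active means thallium flux slope and its plate-corrected score both differing from the plate sample mean at a set confidence after two filtering rounds, in either direction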;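 further: slope of fluorescence scaled to starting intensity during 10 to 20 s after thallium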
Target sequence (Q9H2X9 whole entry, looked up): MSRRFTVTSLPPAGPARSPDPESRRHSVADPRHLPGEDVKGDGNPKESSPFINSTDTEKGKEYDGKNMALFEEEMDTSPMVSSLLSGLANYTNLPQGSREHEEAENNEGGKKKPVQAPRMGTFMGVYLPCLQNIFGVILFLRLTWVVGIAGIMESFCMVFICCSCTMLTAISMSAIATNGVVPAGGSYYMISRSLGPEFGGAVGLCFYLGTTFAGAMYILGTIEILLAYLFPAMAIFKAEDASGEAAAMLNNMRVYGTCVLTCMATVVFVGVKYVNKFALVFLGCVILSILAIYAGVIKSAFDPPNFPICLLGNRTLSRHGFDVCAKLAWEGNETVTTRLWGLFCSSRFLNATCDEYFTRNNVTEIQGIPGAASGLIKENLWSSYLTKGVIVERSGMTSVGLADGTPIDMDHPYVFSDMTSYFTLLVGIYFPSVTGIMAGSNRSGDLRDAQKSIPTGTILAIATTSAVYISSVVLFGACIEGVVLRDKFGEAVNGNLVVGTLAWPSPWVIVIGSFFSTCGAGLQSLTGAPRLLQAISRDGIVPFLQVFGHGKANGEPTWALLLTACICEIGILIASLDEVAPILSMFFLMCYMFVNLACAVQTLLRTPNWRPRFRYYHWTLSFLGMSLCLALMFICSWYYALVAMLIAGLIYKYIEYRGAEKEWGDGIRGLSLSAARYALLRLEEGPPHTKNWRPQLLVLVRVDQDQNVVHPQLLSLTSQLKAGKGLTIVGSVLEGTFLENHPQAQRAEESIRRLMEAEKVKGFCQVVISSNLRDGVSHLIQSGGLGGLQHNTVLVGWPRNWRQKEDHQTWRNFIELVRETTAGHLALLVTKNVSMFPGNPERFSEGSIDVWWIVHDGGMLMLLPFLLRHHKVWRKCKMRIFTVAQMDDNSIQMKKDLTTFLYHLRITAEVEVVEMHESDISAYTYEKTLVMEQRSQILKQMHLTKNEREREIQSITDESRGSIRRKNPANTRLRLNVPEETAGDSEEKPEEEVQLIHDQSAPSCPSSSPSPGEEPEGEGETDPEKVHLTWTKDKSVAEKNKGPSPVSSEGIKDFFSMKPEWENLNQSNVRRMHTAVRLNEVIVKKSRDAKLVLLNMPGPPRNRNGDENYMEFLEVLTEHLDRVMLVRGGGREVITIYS
* hit, by the source's call. A selection: hits, their analogues and other compounds. The true share with any hit is near 5.5%.

Screening Cc1cc(C)c(-n2c(SCCS(=O)(=O)c3ccc(F)cc3)n[nH]c2=O)c(C)c1 returned HSV replic up inactive and Cl transport mod -0.945.
Screening COc1ccc(C2CC(c3c(O)cc(C)oc3=O)=NCCS2)c(OC)c1 (stereo unspecified) returned STAT1 inh -38.2, STAT3 act 163.8*, STAT3 inh -66.4, STAT1 activator 136.4*, HSV replic up inactive and Cl transport mod -1.15.
COc1ccc(NC(=O)c2cn(CCC#N)nc2-c2cc3ccccc3o2)cc1 was read as STAT1 inh -14.5, STAT3 act 81.0, STAT3 inh 26.7, STAT1 activator 113.1, HSV replic up inactive and Cl transport mod -0.421.
For O=C(NC(=S)Nc1nc2ccccc2s1)c1cccs1 the results were STAT1 inh -36.9, STAT3 act 151.1*, STAT3 inh -65.7, STAT1 activator 132.8*, HSV replic up inactive and Cl transport mod 72.3*.
Screening O=C1C2C3C=CC([C@@H]2C(=O)N1C1CCCCC1)[C@H]1C(=O)N(C2CCCCC2)C(=O)C31 (stereo partly specified) returned STAT1 inh 1.7, STAT3 act 102.9, STAT3 inh 0.7, STAT1 activator 98.4, HSV replic up inactive and Cl transport mod -2.25.
`O=C1NN=COc2ccccc21` gave STAT1 inh 2.7, STAT3 act 133.3*, STAT3 inh -28.4, STAT1 activator 96.6, HSV replic up inactive and Cl transport mod 0.178.
Screening O=C1CC(=O)N(CCc2ccc(F)cc2)C(=O)N1 returned STAT1 inh -4.5, STAT3 act 105.0, STAT3 inh -1.0, STAT1 activator 104.1, HSV replic up inactive and Cl transport mod 0.00129.
c1ccc(-c2ccc(-c3csnn3)cc2)cc1 was read as STAT1 inh -36.1, STAT3 act 112.4, STAT3 inh -4.0, STAT1 activator 132.4* and HSV replic up inactive.
`Cc1cc(C(=O)CN2C(=O)c3cccc(N)c3C2=O)c(C)n1Cc1cccs1` gave STAT1 inh -50.9, STAT3 act 134.0*, STAT3 inh -43.3, STAT1 activator 146.8*, HSV replic up inactive and Cl transport mod -0.832.
Screening O=C(c1ccc(F)cc1)n1ccc(-c2cnc(-c3ccccc3)s2)n1 returned STAT1 inh -38.6, STAT3 act 103.1, STAT3 inh 3.4, STAT1 activator 135.7* and HSV replic up inactive.
`COc1ccc(NC(=S)Nc2ccc(OC)cc2OC)c(OC)c1` gave STAT1 inh 8.5, STAT3 act 89.8, STAT3 inh 12.5, STAT1 activator 92.5, HSV replic up inactive and Cl transport mod -0.0194.
`CC(=O)Nc1nc2cc3c(cc2s1)OCO3` gave STAT1 inh -16.3, STAT3 act 97.0, STAT3 inh 12.1, STAT1 activator 114.8 and HSV replic up inactive.
For CC1CN=C(N(C(=O)Nc2ccccc2)c2ccc(F)cc2)S1 (stereo unspecified) the results were STAT1 inh 15.8, STAT3 act 101.3, STAT3 inh 3.3, STAT1 activator 85.7 and HSV replic up inactive.
For COc1cc(OC)c(C2=NOC(C(=O)NCc3cccs3)C2)cc1Cl (stereo unspecified) the results were STAT1 inh -3.4, STAT3 act 93.6, STAT3 inh 9.7, STAT1 activator 101.4, HSV replic up inactive and Cl transport mod -0.658.
Screening COCC1CCN(Cc2nc(-c3cccs3)no2)C1 (stereo unspecified) returned STAT1 inh -37.4, STAT3 act 101.2, STAT3 inh 4.8, STAT1 activator 134.8*, HSV replic up inactive and Cl transport mod 0.185.
Cc1cccc(C(=O)NC(=S)NNC(=O)c2ccccc2Cl)c1 was read as STAT1 inh -9.7, STAT3 act 98.7, STAT3 inh 4.3, STAT1 activator 108.6, HSV replic up inactive and Cl transport mod 40.1*.
Screening CC1CN(C(=O)CSc2nc(-c3ccc(F)cc3)cs2)CC(C)O1 (stereo unspecified) returned STAT1 inh -2.8, STAT3 act 90.7, STAT3 inh 12.2, STAT1 activator 103.8, HSV replic up inactive and Cl transport mod -1.42.
O=C(NC(=S)N1CCN(Cc2ccc3c(c2)OCO3)CC1)c1cccc(Br)c1 was read as STAT1 inh 1.8, STAT3 act 108.5, STAT3 inh -7.2, STAT1 activator 98.4, HSV replic up inactive and Cl transport mod 79.4*.

Assay outcomes (PubChem BioAssay)
